Measured values from different studies.
Compare with care: the assays were run in different laboratories.

| SMILES | target or system | read-out | method | tested at | time | measurement | result |
| --- | --- | --- | --- | --- | --- | --- | --- |
| Cc1c(-c2ccc(N3CCc4cccc(C(=O)Nc5nc6ccccc6s5)c4C3)nc2C(=O)NCCOCCOCCOCCNc2cccc3c2C(=O)N(C2CCC(=O)NC2=O)C3=O)cnn1CC12CC3CC(CC(C3)C1)C2 (centres unmarked) | MOLT-4 | cell growth or viability | MTS | – | 48 h | IC50 | 0.0067 µM |
| N#CSCc1cc(=O)oc2cc(O)ccc12 | T47D | cell growth or viability | SRB | – | – | GI50 | 5.9 µM |
| O=C(O)c1cn(C2CC2)c2cc(N3CCNCC3)c(F)cc2c1=O | Pseudomonas aeruginosa | microbial growth | well diffusion | 20 µg/mL | – | inhibition zone | 3 mm |
| Cc1cc(=O)oc2cc(OCCCCSC#N)ccc12 | T47D | cell growth or viability | SRB | – | – | GI50 | 2.5 µM |
| Cc1ccc(-c2nn(-c3ccccc3)cc2C=Nc2c(N)nc(S)nc2O)cc1 | Jurkat | cell growth or viability | – | – | 48 h | CC50 | 13.1 µM |
| Cc1nc(Nc2ncc(C(=O)Nc3c(C)cccc3Cl)s2)cc(N2CC[C@H](O)C2)n1 | SU-DHL-2 | cell growth or viability | ATP luminescence | 10 µM | 72 h | inhibition | 33% |
| O=c1[nH]ncc(NN=Cc2cn(-c3ccccc3)nc2-c2cc3ccccc3oc2=O)c1Cl | Jurkat | cell growth or viability | – | – | 48 h | CC50 | > 40 µM |
| O=C(C[C@@H](C(F)F)n1ccc(F)n1)N1CCC(O)(Cn2cnc3c(cnn3-c3ccc(F)cc3)c2=O)CC1 | LNCaP | cell growth or viability | CCK-8 | 0.1235 µM | – | viability | 18.3% |
